In ChEMBL document CHEMBL1629548, “In vitro activities of tigecycline against clinical isolates of Aeromonas, Vibrio, and Salmonella species in Taiwan” (2008):

Tests used:
Vibrio vulnificus [1] = experiment: Antimicrobial activity against Vibrio vulnificus assessed as susceptible isolate by EUCAST method; format: functional
Procedure, shortened: (§1)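 Susceptibility categories assigned from tigecycline broth microdilution MICs (CLSI method, 0.03–128 μg/ml) using US FDA or EUCAST breakpoints, as named in each line.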

Aeromonas caviae [2] = experiment: Antimicrobial activity against Aeromonas caviae assessed as susceptible isolate by EUCAST method; format: functional; procedure, shortened: as §1
Vibrio cholerae [3] = experiment: Antimicrobial activity against Vibrio cholerae non-O1 assessed as resistant isolate by FDA method; format: functional
Procedure, shortened: (§2)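 Tigecycline MICs for clinical isolates (Taiwan) were determined by broth microdilution over 0.03 to 128 μg/ml. A control strain was included, and its MICs had to fall within the recommended range. Susceptible, intermediate and resistant categories were assigned from the MICs using US FDA and EUCAST breakpoints.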

Vibrio cholerae [4] = experiment: Antimicrobial activity against Vibrio cholerae non-O1 assessed as susceptible isolate by EUCAST method; format: functional; procedure, shortened: as §2
Salmonella [5] = experiment: Antimicrobial activity against Salmonella serogroup O7 assessed as susceptible isolate by FDA method; format: functional; procedure, shortened: as §1
Aeromonas sobria [6] = experiment: Antimicrobial activity against Aeromonas sobria assessed as intermediate isolate by EUCAST method; format: functional; procedure, shortened: as §1
Salmonella [7] = experiment: Antimicrobial activity against Salmonella serogroup O7 assessed as susceptible isolate by EUCAST method; format: functional; procedure, shortened: as §1
Vibrio vulnificus [8] = experiment: Antimicrobial activity against Vibrio vulnificus assessed as intermediate isolate by FDA method; format: functional; procedure, shortened: as §1
Aeromonas sobria [9] = experiment: Antimicrobial activity against Aeromonas sobria assessed as intermediate isolate by FDA method; format: functional; procedure, shortened: as §2
Vibrio cholerae [10] = experiment: Antimicrobial activity against Vibrio cholerae non-O1 assessed as resistant isolate by EUCAST method; format: functional; procedure, shortened: as §2
Aeromonas hydrophila [11] = experiment: Antimicrobial activity against Aeromonas hydrophila assessed as susceptible isolate by FDA method; format: functional; procedure, shortened: as §1
Vibrio vulnificus [12] = experiment: Antimicrobial activity against Vibrio vulnificus assessed as susceptible isolate by FDA method; format: functional; procedure, shortened: as §1
Salmonella typhimurium [13] = experiment: Antimicrobial activity against Salmonella serotype Typhimurium assessed as susceptible isolate by EUCAST method; format: functional, Salmonella enterica subsp. enterica serovar Typhimurium; procedure, shortened: as §1
Vibrio parahaemolyticus [14] = experiment: Antimicrobial activity against Vibrio parahaemolyticus assessed as susceptible isolate by FDA method; format: functional; procedure, shortened: as §1
Vibrio cholerae [15] = experiment: Antimicrobial activity against Vibrio cholerae non-O1 assessed as intermediate isolate by FDA method; format: functional; procedure, shortened: as §2
Salmonella [16] = experiment: Antimicrobial activity against Salmonella serogroup O8 assessed as susceptible isolate by FDA method; format: functional; procedure, shortened: as §1
Aeromonas hydrophila [17] = experiment: Antimicrobial activity against Aeromonas hydrophila assessed as susceptible isolate by EUCAST method; format: functional; procedure, shortened: as §1
Aeromonas hydrophila [18] = experiment: Antimicrobial activity against Aeromonas hydrophila assessed as intermediate isolate by EUCAST method; format: functional; procedure, shortened: as §1
Vibrio cholerae [19] = experiment: Antimicrobial activity against Vibrio cholerae non-O1 assessed as intermediate isolate by EUCAST method; format: functional; procedure, shortened: as §2
Aeromonas sobria [20] = experiment: Antimicrobial activity against Aeromonas sobria assessed as susceptible isolate by EUCAST method; format: functional; procedure, shortened: as §1
Vibrio parahaemolyticus [21] = experiment: Antimicrobial activity against Vibrio parahaemolyticus assessed as susceptible isolate by EUCAST method; format: functional; procedure, shortened: as §1
Aeromonas caviae [22] = experiment: Antimicrobial activity against Aeromonas caviae assessed as resistant isolate by FDA method; format: functional; procedure, shortened: as §2
Aeromonas caviae [23] = experiment: Antimicrobial activity against Aeromonas caviae assessed as intermediate isolate by EUCAST method; format: functional; procedure, shortened: as §2
[24] = Antimicrobial activity against Salmonella serotype Choleraesuis assessed as intermediate isolate by EUCAST method; format: functional, Salmonella enterica subsp. enterica serovar Choleraesuis; procedure, shortened: as §2
Salmonella typhimurium [25] = experiment: Antimicrobial activity against Salmonella serotype Typhimurium assessed as intermediate isolate by EUCAST method; format: functional, Salmonella enterica subsp. enterica serovar Typhimurium; procedure, shortened: as §1
Salmonella [26] = experiment: Antimicrobial activity against Salmonella serogroup O9 assessed as susceptible isolate by FDA method; format: functional; procedure, shortened: as §1
Aeromonas caviae [27] = experiment: Antimicrobial activity against Aeromonas caviae assessed as susceptible isolate by FDA method; format: functional; procedure, shortened: as §2
Salmonella typhimurium [28] = experiment: Antimicrobial activity against Salmonella serotype Typhimurium assessed as susceptible isolate by FDA method; format: functional, Salmonella enterica subsp. enterica serovar Typhimurium; procedure, shortened: as §1
[29] = Antimicrobial activity against Salmonella serotype Choleraesuis assessed as resistant isolate by EUCAST method; format: functional, Salmonella enterica subsp. enterica serovar Choleraesuis; procedure, shortened: as §2
Salmonella [30] = experiment: Antimicrobial activity against Salmonella serogroup O9 assessed as susceptible isolate by EUCAST method; format: functional; procedure, shortened: as §1
Vibrio parahaemolyticus [31] = experiment: Antimicrobial activity against Vibrio parahaemolyticus assessed as intermediate isolate by FDA method; format: functional; procedure, shortened: as §2
[32] = Antimicrobial activity against Salmonella serotype Choleraesuis assessed as intermediate isolate by FDA method; format: functional, Salmonella enterica subsp. enterica serovar Choleraesuis; procedure, shortened: as §2
Vibrio vulnificus [33] = experiment: Antimicrobial activity against Vibrio vulnificus assessed as intermediate isolate by EUCAST method; format: functional; procedure, shortened: as §2
Salmonella [34] = experiment: Antimicrobial activity against Salmonella serogroup O9 assessed as intermediate isolate by EUCAST method; format: functional; procedure, shortened: as §2
Salmonella [35] = experiment: Antimicrobial activity against Salmonella serogroup O8 assessed as intermediate isolate by EUCAST method; format: functional; procedure, shortened: as §1
Salmonella [36] = experiment: Antimicrobial activity against Salmonella serogroup O9 assessed as intermediate isolate by FDA method; format: functional; procedure, shortened: as §1
Salmonella typhimurium [37] = experiment: Antimicrobial activity against Salmonella serotype Typhimurium assessed as intermediate isolate by FDA method; format: functional, Salmonella enterica subsp. enterica serovar Typhimurium; procedure, shortened: as §1
Salmonella [38] = experiment: Antimicrobial activity against Salmonella serogroup O7 assessed as intermediate isolate by EUCAST method; format: functional; procedure, shortened: as §1
[39] = Antimicrobial activity against Salmonella serotype Choleraesuis assessed as resistant isolate by FDA method; format: functional, Salmonella enterica subsp. enterica serovar Choleraesuis; procedure, shortened: as §2
Salmonella [40] = experiment: Antimicrobial activity against Salmonella serogroup O8 assessed as intermediate isolate by FDA method; format: functional; procedure, shortened: as §1
Aeromonas hydrophila [41] = experiment: Antimicrobial activity against Aeromonas hydrophila assessed as intermediate isolate by FDA method; format: functional; procedure, shortened: as §2
Aeromonas caviae [42] = experiment: Antimicrobial activity against Aeromonas caviae assessed as intermediate isolate by FDA method; format: functional; procedure, shortened: as §1
Aeromonas sobria [43] = experiment: Antimicrobial activity against Aeromonas sobria assessed as susceptible isolate by FDA method; format: functional; procedure, shortened: as §1
Salmonella [44] = experiment: Antimicrobial activity against Salmonella serogroup O8 assessed as susceptible isolate by EUCAST method; format: functional; procedure, shortened: as §1
[45] = Antimicrobial activity against Salmonella serotype Choleraesuis assessed as susceptible isolate by FDA method; format: functional, Salmonella enterica subsp. enterica serovar Choleraesuis; procedure, shortened: as §2
Vibrio parahaemolyticus [46] = experiment: Antimicrobial activity against Vibrio parahaemolyticus assessed as intermediate isolate by EUCAST method; format: functional; procedure, shortened: as §1
Salmonella [47] = experiment: Antimicrobial activity against Salmonella serogroup O7 assessed as intermediate isolate by FDA method; format: functional; procedure, shortened: as §1
Vibrio cholerae [48] = experiment: Antimicrobial activity against Vibrio cholerae non-O1 assessed as susceptible isolate by FDA method; format: functional; procedure, shortened: as §2

Compound `CN(C)c1cc(NC(=O)CNC(C)(C)C)c(O)c2c1C[C@H]1C[C@H]3[C@H](N(C)C)C(O)=C(C(N)=O)C(=O)[C@@]3(O)C(O)=C1C2=O` [TIGECYCLINE] has an Activity (Vibrio vulnificus [1]) of 100%, an Activity (Aeromonas caviae [2]) of 96.8% and an Activity (Vibrio cholerae [3]) of 0%. The Activity (Vibrio cholerae [4]) was 100%, the Activity (Salmonella [5]) was 100% and the Activity (Aeromonas sobria [6]) was 0%. For the same compound, the Activity (Salmonella [7]) was 100%, the Activity (Vibrio vulnificus [8]) was 0% and the Activity (Aeromonas sobria [9]) was 0%. For the same compound, the Activity (Vibrio cholerae [10]) was 0%, the Activity (Aeromonas hydrophila [11]) was 100% and the Activity (Vibrio vulnificus [12]) was 100%. It also gave an Activity (Salmonella typhimurium [13]) of 98.4%, an Activity (Vibrio parahaemolyticus [14]) of 100% and an Activity (Vibrio cholerae [15]) of 0%. The Activity (Salmonella [16]) was 100%, the Activity (Aeromonas hydrophila [17]) was 98.8% and the Activity (Aeromonas hydrophila [18]) was 1.2%. It also gave an Activity (Vibrio cholerae [19]) of 0%, an Activity (Aeromonas sobria [20]) of 100% and an Activity (Vibrio parahaemolyticus [21]) of 100%. It also gave an Activity (Aeromonas caviae [22]) of 0%, an Activity (Aeromonas caviae [23]) of 1.6% and an Activity [24] of 1.6%. For the same compound, the Activity (Salmonella typhimurium [25]) was 1.6%, the Activity (Salmonella [26]) was 100% and the Activity (Aeromonas caviae [27]) was 98.4%. The Activity (Salmonella typhimurium [28]) was 100%, the Activity [29] was 0% and the Activity (Salmonella [30]) was 100%. The Activity (Vibrio parahaemolyticus [31]) was 0%, the Activity [32] was 0% and the Activity (Vibrio vulnificus [33]) was 0%. The Activity (Salmonella [34]) was 0%, the Activity (Salmonella [35]) was 0% and the Activity (Salmonella [36]) was 0%. The Activity (Salmonella typhimurium [37]) was 0%, the Activity (Salmonella [38]) was 0% and the Activity [39] was 0%. It also gave an Activity (Salmonella [40]) of 0%, an Activity (Aeromonas hydrophila [41]) of 0% and an Activity (Aeromonas caviae [42]) of 1.6%. For the same compound, the Activity (Aeromonas sobria [43]) was 100%, the Activity (Salmonella [44]) was 100% and the Activity [45] was 100%. For the same compound, the Activity (Vibrio parahaemolyticus [46]) was 0%, the Activity (Salmonella [47]) was 0% and the Activity (Vibrio cholerae [48]) was 100%.
